Screens as filed in PubChem.
Sampled rows, rich in hits. Any-hit rate of the full collection: about 1.9%.
F508del corr – CFTR F508del correction in bronchial cells. CFBE cells, YFP halide quenching; stimulated with forskolin plus potentiator P3; % fluorescence drop versus neutral controls. actives 0.36% (n = 350,000). AID 720511. activity (quench increase), % at 7.58 µM;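 active = mean added fluorescence quench of at least 8% versus neutral control, with both replicates also reaching 8%; inconclusive = only one of the mean or replicate conditions met; inactive = mean below 8% and not both replicates reaching 8%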;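 also: cells transiently co-express mutant CFTR-F508del with the halide-sensitive YFP; corrector assay measuring rescue of mutant channel to the surface after 24 h compound exposure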
DENV2 CPE – DENV2-induced cell death inhibition | actives 1.7% (n = 350,000) | AID 651640 | DENV2-infected cells, cytopathic effect rescue, plate reader | CPE inhibition, % at 9.99 µM; in the data active = CPE inhibition above about 20%, passing the limit was not always enough; inconclusive = no clear call, values can overlap the other calls; tested in BHK-21 cells;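 also: 0% = median of neutral control wells and 100% = median of positive control wells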
Cneo AK release – Cryptococcus neoformans lysis via adenylate kinase release | C. neoformans lysis, adenylate kinase release luminescence, 4 h; normalised: neutral wells 0, clomiphene wells 100 | lysis activity, % at 15 µM | actives 0.2% (n = 360,000);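 active = mean lysis activity across replicates of at least 80%, whatever share of replicates individually reach that level; inactive = mean lysis activity below 80%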
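Assay system: C. neoformans cells. Amount: yeast cell density of 5 × 10^6 cells/mL. Technique: AK luminescence. Buffer or medium: YPD. Times: static 4 h at 37 °C with compound, 1 h detection. Dosing: single-point compound dose. Read-out: lysis from increased AK signal.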
XiGFP reactiv – activators of X-chromosome reactivation in mouse fibroblasts; XiGFP mouse fibroblasts, % GFP-positive cells imaging, 3 d; cells co-treated with 5-aza-dC sensitizer; scaled so ellipticine positive control = 100%; actives 0.055% (n = 360,000); activation, % at 7.58 µM;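 active = mean normalized replicate activation at least 10% and every replicate at or above 10%; inconclusive = only one of the two criteria met; inactive = mean below 10% and not all replicates reach 10%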;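 also: 0% = median of on-plate neutral control wells and 100% = ellipticine 6 µM median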
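material = 68-5-11 XiGFP fibroblast line | medium = DMEM plus 5-aza-dC sensitizer | schedule = 3 days compound exposure | benchmarks = positive control ellipticine, 6 µM final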
FN deposit inh – fibronectin deposition inhibition | actives 0.086% (n = 350,000) | AH1F fibroblasts, Alexa488-fibronectin deposition fluorescence, overnight | inhibition, % at 12.6 µM | AID 743247;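 active = mean inhibition across replicates of 30% or more, regardless of how many single replicates reach that level; inconclusive = mean under 30% yet at least half of replicates reach 30%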;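 also: positive control wells lacked labelled fibronectin entirely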
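Measured by – fluorescence 485/525 nm · System – AH1F fibroblast monolayer, labelled fibronectin deposition · Amount – 10000 cells per well · Buffer or medium – serum-reduced DMEM (2% serum) · Doses – single dose, pinned · Also added – fluorescent fibronectin at 24 nM final · Schedule – 1 h cell attachment, overnight exposure to compound and label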
PGC1a acetyl inh – PGC1a acetylation modulation, inhibitor mode. inhibition, % at 15.6 µM. AID 651687. U2OS PGC1a acetylation, AlphaScreen anti-acetyl-lysine; with virally co-expressed GCN5 acetyltransferase. actives 0.17% (n = 350,000);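 active = every replicate shows inhibition of at least 40%; inconclusive = mean inhibition at least 40% but some replicate below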;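 also: 0% = neutral control wells and 100% = positive control wells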
Starred values were filed as active, the others as inactive; ? = inconclusive; nt = no result shown.

SMILES	F508del corr	DENV2 CPE	Cneo AK release	XiGFP reactiv	FN deposit inh	PGC1a acetyl inh
O=C(C[C@H]1C[C@@H]2c3cc(NC(=O)C4CCC4)ccc3O[C@@H]2[C@@H](CO)O1)NCc1ccccc1	2	-2	-3	0	0	-1
O=C(C[C@@H]1CC[C@@H](NC(=O)c2ccncc2)[C@@H](CO)O1)Nc1ccc(-c2ccccc2)cc1	2	-3	nt	-1	nt	-18
CC(C)CC#Cc1ccc2c(c1)O[C@@H](CN(C)C(=O)c1ccccc1F)[C@H](C)CN([C@@H](C)CO)S2(=O)=O	0	39*	4	-1	nt	5
Cc1ccc(S(=O)(=O)N[C@@H]2CCCN(Cc3cccc(OCCO)c3)C2)cc1	3	3	85*	nt	nt	-45
CN(c1ccc(O)cc1)c1nc(-c2cccs2)cs1	13*	-2	nt	0	-8	-1
O=C([C@H]1[C@H](CO)[C@H]2Cn3c(cccc3=O)[C@@H]1N2Cc1cccc(Cl)c1)N1CCOCC1	nt	6	90*	0	2	nt
CC(C)CC#Cc1ccc2c(c1)O[C@H](CN(C)Cc1cncnc1)[C@@H](C)CN([C@@H](C)CO)S2(=O)=O	-2	-4	1	1	nt	-6
CN1CCN(C(=O)C[C@H]2CC[C@@H]3[C@H](COC[C@@H](O)CN3S(=O)(=O)c3cccc(Cl)c3)O2)CC1	1	23*	0	0	-5	-4
O=S(=O)(c1ccc(F)cc1)N1CCCNCC1	1	-1	3	0	-1	nt
O=C(C1CC1)N1CC[C@@H]2[C@H]1c1cc(Br)ccc1N[C@@H]2CO	0	36*	-9	0	-12	10
Cc1ccc(S(=O)(=O)N2CC3(C)CN(S(=O)(=O)c4ccc(C)cc4)CC(C)(C2)C3=O)cc1	nt	nt	-5	nt	34*	7
O=C(CC1CC1)N[C@H]1C[C@@H]2O[C@@H](CO)CC[C@@H]2O[C@@H]1CCc1ccc(C#Cc2ccccc2)cc1	1	21*	nt	nt	nt	-15
Cc1ccc(S(=O)(=O)N(C)C)cc1NC(=O)COC(=O)C1CCCC1	-1	34*	-1	0	-3	-1
COc1ccc(NC(=O)N(C)C[C@H]2Oc3ccc(NS(=O)(=O)c4ccc(OC)cc4)cc3CC(=O)N([C@@H](C)CO)C[C@@H]2C)cc1	3	7	-1	0	nt	0
O=C(C[C@H]1CC[C@@H]2[C@H](COC[C@H](O)CN2CC2CCCC2)O1)NCC1CC1	-1	9	nt	0	-6	nt
O=C(Nc1cc(F)ccc1F)N1CCCCN2[C@H](CO)[C@H](c3ccc(-c4ccccc4)cc3)[C@@H]2C1	3	8	3	0	nt	7
Cc1ccc(NC(=O)c2ccc(Cl)c(S(=O)(=O)Nc3c(C)n(C)n(-c4ccccc4)c3=O)c2)cc1Cl	12*	5	-1	0	0	nt
O=C(COC(=O)C1CC(=O)N(Cc2ccco2)C1)Nc1ccc(F)cc1F (stereo not drawn)	-3	74*	-7	0	-2	nt
CC=Cc1ccc2n(c1=O)C[C@@H]1[C@@H](CO)[C@H](C(=O)NCC)N(Cc3cocn3)[C@H]21 (mixture of isomers)	-1	0	0	0	nt	nt
O=S(=O)(c1cccs1)N1CCCCN2[C@H](CO)[C@H](c3ccc(Br)cc3)[C@H]2C1	-4	38*	1	0	nt	3
C[C@H]1CCCCO[C@H](CN(C)C(=O)Nc2cccc3ccccc23)[C@@H](C)CN([C@@H](C)CO)C(=O)c2cc(NS(=O)(=O)c3ccc(Cl)cc3)ccc2O1	1	44*	6	0	2	-7
O=C(N[C@H]1CC[C@@H](CC(=O)N2CCc3ccccc3C2)O[C@H]1CO)C1CC1	-2	3	-1	-1	0	nt
CC(C)CC#Cc1cnc2c(c1)C(=O)N([C@@H](C)CO)C[C@H](C)[C@@H](CN(C)C(=O)Cc1ccncc1)O2	nt	4	-2	-1	nt	-2
O=S(=O)(NCc1c(Cl)cccc1Oc1ccccc1)c1ccccc1	-2	32*	-3	0	3	34
O=C(Nc1cc(F)ccc1F)N1CC(=O)N2[C@H](CO)[C@@H](c3ccc(-c4cccc(F)c4)cc3)[C@H]2C1	2	-2	nt	0	nt	-5
SMILES	F508del corr	DENV2 CPE	Cneo AK release	XiGFP reactiv	FN deposit inh	PGC1a acetyl inh
CCc1nc2c(OCc3cccc(Cl)c3)cccn2c1N(C)C(=O)c1ccco1	2	23*	-1	0	2	24
C[C@@H]1CN([C@H](C)CO)C(=O)c2cc(NC(=O)c3ccncc3)ccc2O[C@@H](C)CCCCO[C@H]1CN(C)Cc1ccc(Cl)c(Cl)c1	1	85*	nt	0	-14	8
COc1ccc(C(c2sc3ncnn3c2O)N2CC(C)OC(C)C2)cc1OC (stereo not drawn)	2	75*	-2	0	3	nt
CCCc1cn(CC[C@H]2CC[C@H](NS(=O)(=O)c3ccc(-c4ccccc4)cc3)[C@@H](CO)O2)nn1	0	3	1	0	nt	-4
CN(C)CC(=O)N[C@@H]1CC[C@@H](CCn2cc(C3CCCCC3)nn2)O[C@H]1CO	0	24*	-4	0	7	3
C[C@@H]1CN([C@H](C)CO)S(=O)(=O)c2ccc(-c3ccncc3)cc2O[C@@H]1CN(C)C(=O)C1CCCCC1	0	nt	nt	0	nt	5
O=C(O)C1CC=CCC1C(=O)Nc1ccccc1 (stereo not drawn)	nt	nt	-1	nt	-2	-4
C#CCOCCOCCOCCNc1nc(N2CCN(C(=O)[C@H]([C@@H](C)CC)n3cc(CCCCN)nn3)CC2)nc(N2CCN(C(=O)[C@H](CCCCN)n3cc(CCCC)nn3)CC2)n1	0	-7	-2	0	-9	6
COc1cccc(CC(=O)OCC(=O)Nc2nnc(-c3ccccc3)o2)c1	1	103*	0	0	5	10
CC(C)N1C(=O)CCC1C(=O)O (stereo not drawn)	1	33*	11	0	0	nt
C[C@H](CO)N1C[C@H](C)[C@H](CN(C)C(=O)NC2CCCCC2)Oc2ccc(NC(=O)CCCCCC(=O)Nc3ccccc3N)cc2C1=O	nt	nt	nt	0	nt	nt
Cc1nc(N)sc1-c1csc(N(C)c2ccc(O)cc2)n1	1	nt	6	nt	nt	1
CCNC(=O)C[C@@H]1CC[C@@H]2[C@@H](COc3ccc(NC(=O)C4CCCCC4)cc3C(=O)N2C)O1	0	12	0	0	nt	6
CCOc1ccccc1N1CCN(C(=O)c2cc(S(=O)(=O)N3CCCCC3)ccc2C)CC1	4	-6	-1	0	2	nt
COc1ccc2c3c(n(C)c2c1)[C@H](CO)N(Cc1ccncc1)CC31CN(C(=O)C2CCC2)C1	0	5	nt	0	nt	nt
